For 1 compound, inhibition and EC50 results are on record in ChEMBL document CHEMBL4251654, “Structure-based design of human immuno- and constitutive proteasomes inhibitors” (Eur J Med Chem, 2018).

pEC50: −log10 of the molar value. Bounds are passed on as bounds.

Assay [1] deals with T1, Proteasome Macropain subunit MB1 (Homo sapiens) (UniProt P28074).
T1 sequence (whole entry): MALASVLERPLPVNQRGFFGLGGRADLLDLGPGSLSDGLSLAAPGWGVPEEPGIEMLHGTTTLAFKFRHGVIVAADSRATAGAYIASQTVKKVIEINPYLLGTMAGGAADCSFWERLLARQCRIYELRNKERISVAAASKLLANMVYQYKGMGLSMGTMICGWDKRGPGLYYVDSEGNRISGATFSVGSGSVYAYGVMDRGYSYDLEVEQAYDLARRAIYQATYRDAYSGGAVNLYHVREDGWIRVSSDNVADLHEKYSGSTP
Nature of the assay: Inhibition of human 20S constitutive proteasome beta-5 at 50 uM using Suc-LLVY-AMC as substrate incubated for 15 mins measured for 45 mins by fluorescence assay relative to control. Put shortly: (§1)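 Human 20S cCP or iCP (0.3 nM) was exposed to compound (0.001-50 μM) for 15 min in pH 8 buffer of 20 mM Tris-HCl, 10% glycerol, 0.01% SDS, 2% DMSO. Suc-LLVY-AMC at 20 μM followed. Fluorescence (ex 360/em 460 nm) was read 45 min at 37 °C versus untreated enzyme.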

Assay [2] addresses T2, Proteasome subunit beta type-8 (Homo sapiens) (UniProt P28062).
T2 sequence (whole entry): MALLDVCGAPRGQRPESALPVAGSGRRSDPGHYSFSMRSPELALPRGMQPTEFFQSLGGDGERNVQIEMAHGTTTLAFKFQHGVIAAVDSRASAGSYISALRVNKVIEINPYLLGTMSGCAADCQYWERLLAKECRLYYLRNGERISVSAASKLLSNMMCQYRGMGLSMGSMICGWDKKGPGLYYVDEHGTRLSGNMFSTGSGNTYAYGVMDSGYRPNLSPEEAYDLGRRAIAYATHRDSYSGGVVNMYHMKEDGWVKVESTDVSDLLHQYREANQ
Put plainly: Inhibition of human 20S immunoproteasome beta-5 at 50 uM using Suc-LLVY-AMC as substrate incubated for 15 mins measured for 45 mins by fluorescence assay relative to control. Put shortly:
as §1

The target of assay [3] is T3, Proteasome component C5 (Homo sapiens) (UniProt P20618).
T3 sequence (whole entry): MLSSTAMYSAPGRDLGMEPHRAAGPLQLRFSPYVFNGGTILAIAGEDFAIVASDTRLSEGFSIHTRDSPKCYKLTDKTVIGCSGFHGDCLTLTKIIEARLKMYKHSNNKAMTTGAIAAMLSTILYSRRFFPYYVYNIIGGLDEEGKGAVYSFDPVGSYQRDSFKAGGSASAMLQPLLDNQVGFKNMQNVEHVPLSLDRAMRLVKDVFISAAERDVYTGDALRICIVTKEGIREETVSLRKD
Nature of the assay: Inhibition of human 20S constitutive proteasome beta-1 at 50 uM using Z-LLE-betaNA as substrate incubated for 15 mins measured for 45 mins by fluorescence assay relative to control. Put shortly: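 Human 20S constitutive proteasome, 0.3 nM, was preincubated 15 min with compound (0.001-50 μM) in pH 8 Tris-HCl 20 mM, 10% glycerol, 0.01% SDS, 2% DMSO. Z-LLE-βNA at 50 μM was added. βNA fluorescence (ex 340/em 404 nm) was monitored 45 min at 37 °C against an untreated control.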

Assay [4] has as its target T4, Proteasome subunit beta type-9 (Homo sapiens) (UniProt P28065).
T4 sequence (whole entry): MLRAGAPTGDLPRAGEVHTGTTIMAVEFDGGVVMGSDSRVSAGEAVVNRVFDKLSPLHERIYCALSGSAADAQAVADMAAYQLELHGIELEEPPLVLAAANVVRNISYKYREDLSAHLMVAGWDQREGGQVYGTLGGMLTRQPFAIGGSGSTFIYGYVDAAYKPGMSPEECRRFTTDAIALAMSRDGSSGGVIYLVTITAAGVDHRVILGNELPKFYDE
Put plainly: Inhibition of human 20S immunoproteasome beta-1 at 50 uM using Ac-PAL-AMC as substrate incubated for 15 mins measured for 45 mins by fluorescence assay relative to control. The method, boiled down:
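Human 20S immunoproteasome (0.3 nM) was given 15 min with compound (0.001-50 μM) in pH 8 buffer of 20 mM Tris-HCl, 10% glycerol, 0.01% SDS, 2% DMSO. Ac-PAL-AMC at 50 μM was the substrate. Fluorescence (ex 360/em 460 nm) was followed 45 min at 37 °C relative to control.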

Assay [5] deals with Proteasome Macropain subunit (Homo sapiens) (UniProt P49721). Put plainly: Inhibition of human 20S constitutive proteasome beta-2 at 50 uM using BocLRR-AMC as substrate incubated for 15 mins measured for 45 mins by fluorescence assay relative to control. The method, boiled down:
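Purified human 20S proteasome (cCP or iCP), 0.3 nM, preincubated 15 min with compound (0.001-50 μM) in pH 8 buffer of 20 mM Tris-HCl, 10% glycerol, 0.005% Triton X-100, 2% DMSO. Then Boc-LRR-AMC at 50 μM was added. AMC fluorescence (ex 360/em 460 nm) was followed 45 min at 37 °C. Activity is relative to an untreated control.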

Assay [6] deals with Huh-7. Put plainly: Cytotoxicity against human HuH7 cells assessed as reduction in cell viability after 48 hrs by Hoechst 33342 staining based HCS assay. Type of assay: functional. The conditions noted are these: Homo sapiens, Huh-7, 48 h; read-out: EC50. Put shortly:
(§2)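 Cells were grown at 37 °C, 5% CO2 in medium with 10% FBS, 1% penicillin-streptomycin, 2 mM glutamine: DMEM for HuH7, MDA-MB-231 and fibroblasts, EMEM for Caco2, McCoy's for HCT116, RPMI for PC3 and NCI-H727. 4000 cells/well were seeded and dosed 24 h later at 0.1-25 μM final, from DMSO stocks. After 48 h they were fixed in ethanol/acetic acid and Hoechst-stained nuclei were counted by imaging. Survival is relative to DMSO. EC50 came from dose-response curves.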

Assay [7] has as its system Caco-2. Put plainly: Cytotoxicity against human Caco2 cells assessed as reduction in cell viability after 48 hrs by Hoechst 33342 staining based HCS assay. In kind it is functional. As to conditions: Homo sapiens, Caco-2, 48 h; read-out: EC50. The method, boiled down:
as §2

Assay [8] relates to MDA-MB-231. Nature of the assay: Cytotoxicity against human MDA-MB-231 cells assessed as reduction in cell viability after 48 hrs by Hoechst 33342 staining based HCS assay. Type of assay: functional. The conditions noted are these: Homo sapiens, MDA-MB-231, 48 h; read-out: EC50. Put shortly:
as §2

For assay [9], the system named is HCT-116. Put plainly: Cytotoxicity against human HCT116 cells assessed as reduction in cell viability after 48 hrs by Hoechst 33342 staining based HCS assay. Type of assay: functional. As to conditions: Homo sapiens, HCT-116, 48 h; read-out: EC50. The method, boiled down:
as §2

Assay [10] concerns PC-3. Put plainly: Cytotoxicity against human PC3 cells assessed as reduction in cell viability after 48 hrs by Hoechst 33342 staining based HCS assay. Type of assay: functional. The conditions noted are these: Homo sapiens, PC-3, 48 h; read-out: EC50. Put shortly:
as §2

Assay [11] relates to NCI-H727. Put plainly: Cytotoxicity against human NCI-H727 cells assessed as reduction in cell viability after 48 hrs by Hoechst 33342 staining based HCS assay. As to conditions: Homo sapiens, NCI-H727, 48 h; read-out: EC50. In kind it is functional. Put shortly: as §2
Assay [12] relates to MCF7. Put plainly: Cytotoxicity against human MCF7 cells assessed as reduction in cell viability after 48 hrs by Hoechst 33342 staining based HCS assay. Type of assay: functional. As to conditions: Homo sapiens, MCF7, 48 h; read-out: EC50.
The subject of assay [13] is Fibroblast. Nature of the assay: Cytotoxicity against human fibroblasts assessed as reduction in cell viability after 48 hrs by Hoechst 33342 staining based HCS assay. The method, boiled down:
as §2

Chain of Proteasome Macropain subunit (Homo sapiens) (P49721 whole entry): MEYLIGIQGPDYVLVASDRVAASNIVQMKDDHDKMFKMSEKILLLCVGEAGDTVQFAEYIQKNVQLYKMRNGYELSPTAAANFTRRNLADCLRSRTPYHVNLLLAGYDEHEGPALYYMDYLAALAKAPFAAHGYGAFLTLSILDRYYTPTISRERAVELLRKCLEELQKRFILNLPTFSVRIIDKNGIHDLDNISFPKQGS

`COc1ccc(C[C@H](NC(=O)[C@H](C)NC(=O)CN2CCOCC2)C(=O)N[C@@H](Cc2ccccc2)C(=O)[C@@]2(C)CO2)cc1`: the inhibition in assay [1], in assay [2], in assay [3], in assay [4] and in assay [5] was above 85% in each case. In addition, the pEC50 in assay [6] was 6.41; in assay [7], 5.89; in [8] it was 6.57; in [9] it was 6.96; in [10] it was 6.48; in [11] it was 6.52. For the same compound, the figures for the pEC50 in [12] and in assay [13] were 6.59 and 6.80, respectively.
